This is an account of results in ChEMBL document CHEMBL5143539, “Synthesis and evaluation of dual-action kanglemycin-fluoroquinolone hybrid antibiotics” (Bioorg Med Chem Lett, 2022).

One data set has as its system HEK293. The data set is described as follows: Cytotoxicity against HEK293 cells. It is filed as toxicity, cell-based, Homo sapiens.
In data set [1] the test system is Staphylococcus aureus. The data set is described as follows: Antibacterial activity against rifampicin resistant Staphylococcus aureus harboring RpoBH481Y mutant assessed as inhibition of bacterial growth. It counts as functional.
The next data set relates to Escherichia coli. The data set is described as follows: Antibacterial activity against Escherichia coli assessed as inhibition of bacterial growth. It is filed as functional. The method in brief: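 Run in duplicate, with the same result obtained in each trial.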
Data set [2] has as its system Staphylococcus aureus. The experiment in a line: Antibacterial activity against Staphylococcus aureus harboring RpoBH481Y/ParCS80F/GyrAS84L triple mutant assessed as inhibition of bacterial growth. It counts as functional.
The test system of data set [3] is Staphylococcus aureus. The experiment in a line: Antibacterial activity against wild type Staphylococcus aureus assessed as inhibition of bacterial growth. It counts as functional.
The subject of data set [4] is Staphylococcus aureus. The experiment in a line: Antibacterial activity against ciprofloxacin resistant Staphylococcus aureus harboring ParCS80F and GyrAS84L double mutant assessed as inhibition of bacterial growth. It is filed as functional.

≈ marks a conversion by molar mass, not a printed value. Some results are limits rather than exact numbers.

As for `CC(=O)O[C@H]1[C@H](C)[C@H](O)[C@H](C)[C@@H](O)[C@@H](C(C)OC(=O)C(C)(C)CC(=O)N[C@H]2[C@@H]3CN(c4nc5c(cc4F)c(=O)c(C(=O)O)cn5-c4ccc(F)cc4F)C[C@@H]32)/C=C/C=C(/C)C(=O)NC2=CC(=O)c3c(c(O)c(C)c4c3C(=O)[C@@](C)(O/C=C/[C@H](O[C@H]3C[C@@H]5OCO[C@@H]5[C@@H](C)O3)[C@H]1C)O4)C2=O` (stereo partly drawn), the IC50 (commonly the concentration that inhibits the measured activity by half) in the data set on HEK293 is above 64 µg/mL. In addition, the MIC (commonly the smallest concentration in the dilution series that meets the test's criterion for growth inhibition) in the data set on Staphylococcus aureus [1] was 16 µg/mL (≈ 11.6 µM); in the data set on Escherichia coli, above 64 µg/mL; with Staphylococcus aureus [2] it was above 64 µg/mL; with Staphylococcus aureus [3], 8 µg/mL (≈ 5.8 µM); in the data set with Staphylococcus aureus [4], 8 µg/mL (≈ 5.8 µM).
As to `CC(=O)O[C@H]1[C@H](C)[C@H](O)[C@H](C)[C@@H](O)[C@@H](C(C)OC(=O)C(C)(C)CC(=O)O)/C=C/C=C(/C)C(=O)Nc2c3oc4cc(NCCCNC5(c6c(F)cc7c(=O)c(C(=O)O)cn8c7c6OC[C@@H]8C)CC5)cc(O)c4nc-3c3c4c(c(C)c(O)c3c2=O)O[C@](C)(O/C=C/[C@H](O[C@H]2C[C@@H]3OCO[C@@H]3[C@@H](C)O2)[C@H]1C)C4=O` (stereo partly drawn), the concentration for half-maximal inhibition (IC50) in the data set on HEK293 was above 64 µg/mL. Moreover, the minimum inhibitory concentration (MIC) in the data set on Staphylococcus aureus [1] is above 64 µg/mL; with Escherichia coli, 64 µg/mL (≈ 43.8 µM); in the data set with Staphylococcus aureus [2], above 64 µg/mL; in the data set on Staphylococcus aureus [3], 4 µg/mL (≈ 2.74 µM); in the data set on Staphylococcus aureus [4], 4 µg/mL (≈ 2.74 µM).
Compound `COc1c(N2CCCC(N(C)c3cc(O)c4nc5c6c7c8c(C)c(O)c6c(=O)c(c-5oc4c3)NC(=O)/C(C)=C\C=C\[C@H](C(C)OC(=O)C(C)(C)CC(=O)O)[C@H](O)[C@@H](C)[C@@H](O)[C@@H](C)[C@H](OC(C)=O)[C@H](C)[C@@H](O[C@H]3C[C@@H]4OCO[C@@H]4[C@@H](C)O3)/C=C/O[C@@](C)(O8)C7=O)C2)c(F)cc2c(=O)c(C(=O)O)cn(C3CC3)c12` (stereo partly drawn) came in with a 50% inhibitory concentration (IC50) with HEK293 of 36 µg/mL (≈ 24.4 µM). Besides, the MIC in the data set with Staphylococcus aureus [1] was 16 µg/mL (≈ 10.9 µM); in the data set on Escherichia coli it was 64 µg/mL (≈ 43.4 µM); in the data set with Staphylococcus aureus [2], above 64 µg/mL; in the data set with Staphylococcus aureus [3], 8 µg/mL (≈ 5.43 µM); with Staphylococcus aureus [4] it was 16 µg/mL (≈ 10.9 µM).
`COc1c(N2C[C@@H]3CCCN(C(=O)CC(C)(C)C(=O)OC(C)[C@H]4/C=C/C=C(/C)C(=O)NC5=CC(=O)c6c(c(O)c(C)c7c6C(=O)[C@@](C)(O/C=C/[C@H](O[C@H]6C[C@@H]8OCO[C@@H]8[C@@H](C)O6)[C@@H](C)[C@@H](OC(C)=O)[C@H](C)[C@H](O)[C@H](C)[C@H]4O)O7)C5=O)[C@@H]3C2)c(F)cc2c(=O)c(C(=O)O)cn(C3CC3)c12` (stereo partly drawn) gave an IC50 in the data set on HEK293 of 28 µg/mL (≈ 20.5 µM). Further, the MIC is above 64 µg/mL in the data set with Staphylococcus aureus [1]; above 64 µg/mL in the data set on Escherichia coli; above 64 µg/mL with Staphylococcus aureus [2]; 32 µg/mL (≈ 23.4 µM) with Staphylococcus aureus [3]; 32 µg/mL (≈ 23.4 µM) in the data set with Staphylococcus aureus [4].
As for `CC(=O)O[C@H]1[C@H](C)[C@H](O)[C@H](C)[C@@H](O)[C@@H](C(C)OC(=O)C(C)(C)CC(=O)O)/C=C/C=C(/C)C(=O)Nc2c3oc4cc(N5Cc6cc(-c7ccc8c(=O)c(C(=O)O)cn(C9CC9)c8c7OC(F)F)ccc6[C@H]5C)cc(O)c4nc-3c3c4c(c(C)c(O)c3c2=O)O[C@](C)(O/C=C/[C@H](O[C@H]2C[C@@H]3OCO[C@@H]3[C@@H](C)O2)[C@H]1C)C4=O` (stereo partly drawn), the IC50 in the data set on HEK293 was above 64 µg/mL. The MIC is 2 µg/mL (≈ 1.32 µM) in the data set with Staphylococcus aureus [1]; 16 µg/mL (≈ 10.6 µM) in the data set with Escherichia coli; above 64 µg/mL with Staphylococcus aureus [2]; 1 µg/mL (≈ 0.662 µM) in the data set with Staphylococcus aureus [3]; 1 µg/mL (≈ 0.662 µM) in the data set with Staphylococcus aureus [4].
On to `COc1c(N2CCCC(N(C)C(=O)CC(C)(C)C(=O)OC(C)[C@H]3/C=C/C=C(/C)C(=O)NC4=CC(=O)c5c(c(O)c(C)c6c5C(=O)[C@@](C)(O/C=C/[C@H](O[C@H]5C[C@@H]7OCO[C@@H]7[C@@H](C)O5)[C@@H](C)[C@@H](OC(C)=O)[C@H](C)[C@H](O)[C@H](C)[C@H]3O)O6)C4=O)C2)c(F)cc2c(=O)c(C(=O)O)cn(C3CC3)c12` (stereo partly drawn), for which, in the data set with HEK293, the concentration for half-maximal inhibition (IC50) worked out at 23 µg/mL (≈ 17 µM). The MIC in the data set on Staphylococcus aureus [1] was above 64 µg/mL; in the data set on Escherichia coli, above 64 µg/mL; with Staphylococcus aureus [2], above 64 µg/mL; with Staphylococcus aureus [3], 32 µg/mL (≈ 23.6 µM); in the data set on Staphylococcus aureus [4], 16 µg/mL (≈ 11.8 µM).
For the compound `CO/N=C1\CN(c2nc3c(cc2F)c(=O)c(C(=O)O)cn3C2CC2)CC1CNC(=O)CC(C)(C)C(=O)OC(C)[C@H]1/C=C/C=C(/C)C(=O)NC2=CC(=O)c3c(c(O)c(C)c4c3C(=O)[C@@](C)(O/C=C/[C@H](O[C@H]3C[C@@H]5OCO[C@@H]5[C@@H](C)O3)[C@@H](C)[C@@H](OC(C)=O)[C@H](C)[C@H](O)[C@H](C)[C@H]1O)O4)C2=O` (stereo partly drawn), the concentration for half-maximal inhibition (IC50) in the data set on HEK293 is above 64 µg/mL. Further, the MIC was above 64 µg/mL in the data set on Staphylococcus aureus [1]; above 64 µg/mL in the data set with Escherichia coli; above 64 µg/mL with Staphylococcus aureus [2]; 16 µg/mL (≈ 11.8 µM) in the data set on Staphylococcus aureus [3]; 8 µg/mL (≈ 5.91 µM) in the data set on Staphylococcus aureus [4].
As for `COc1c(N2C[C@@H]3CCCN(c4cc(O)c5nc6c7c8c9c(C)c(O)c7c(=O)c(c-6oc5c4)NC(=O)/C(C)=C\C=C\[C@H](C(C)OC(=O)C(C)(C)CC(=O)O)[C@H](O)[C@@H](C)[C@@H](O)[C@@H](C)[C@H](OC(C)=O)[C@H](C)[C@@H](O[C@H]4C[C@@H]5OCO[C@@H]5[C@@H](C)O4)/C=C/O[C@@](C)(O9)C8=O)[C@@H]3C2)c(F)cc2c(=O)c(C(=O)O)cn(C3CC3)c12` (stereo partly drawn), the 50% inhibitory concentration (IC50) in the data set with HEK293 was above 64 µg/mL. Moreover, the MIC with Staphylococcus aureus [1] was 8 µg/mL (≈ 5.38 µM); with Escherichia coli it was 32 µg/mL (≈ 21.5 µM); in the data set on Staphylococcus aureus [2] it was above 64 µg/mL; in the data set with Staphylococcus aureus [3], 0.5 µg/mL (≈ 0.336 µM); in the data set on Staphylococcus aureus [4], 0.5 µg/mL (≈ 0.336 µM).
